Measured values from ChEMBL document CHEMBL3734708, “Synthesis, cytotoxicity and antiviral evaluation of new series of imidazo[4,5-g]quinoline and pyrido[2,3-g]quinoxalinone derivatives” (Eur J Med Chem, 2015).

How the values were obtained:
[1] = Cytotoxicity against human MT4 cells assessed as reduction in cell proliferation after 96 hrs by MTT assay; type: cell-based
How it was run: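 MT-4 cells in exponential growth seeded at 1 × 10^5 cells/mL in RPMI-1640 with 10% FBS and penicillin/streptomycin. Cultured with serial compound dilutions at 37 °C, 5% CO2. MTT viability after 96 h. CC50 by linear regression against untreated controls. Mean of three independent determinations.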

[2] = system: Human immunodeficiency virus 1; test: Antiviral activity against HIV-1 3B infected in human MT4 cells assessed as protection against virus-induced cytopathic effect after 4 days by MTT assay; type: functional, organism-based; conditions: Human immunodeficiency virus 1, 3B, MT4, 96 h
How it was run: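 MT-4 cells (1 × 10^4/well in RPMI) with or without serial compound dilutions, infected with HIV-1 at 100 CCID50 (m.o.i. 0.01). After 4 days at 37 °C, protection from cytopathogenicity read by MTT. EC50 by linear regression versus untreated controls; mean of three independent determinations.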

[3] = Cytotoxicity against MDBK cells assessed as reduction in cell viability after 72 hrs by MTT assay; type: cell-based, Bos taurus; conditions: cattle
How it was run: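 MDBK cells seeded at 6 × 10^5 cells/mL in MEM-E with L-glutamine, 1 mM sodium pyruvate, kanamycin and 10% horse serum. Mock-infected cultures held with serial compound dilutions at 37 °C, 5% CO2. MTT viability read after 72 h. 50% cytotoxic concentration from linear regression as % of untreated controls. Three independent determinations.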

[4] = system: Bovine viral diarrhea virus 1; test: Antiviral activity against BVDV NADL ATCC VR-534 infected in MDBK cells assessed as protection against virus-induced cytopathic effect after 3 or 4 days by MTT assay; type: functional, organism-based; conditions: Bovine viral diarrhea virus isolates and strains, NADL ATCC VR-534, MDBK
How it was run: (§1)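 BHK-21 (YFV, Reo-1) or MDBK (BVDV) cells seeded at 5 × 10^4 or 3 × 10^4 cells/well and grown overnight to confluence. Monolayers infected at m.o.i. 0.01 in maintenance medium (MEM-Earle, 0.5% inactivated FBS). Serial compound dilutions added 2 h after infection; 37 °C for 3-4 days. Viability read by MTT. EC50 by linear regression versus untreated controls; mean of three determinations.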

[5] = Cytotoxicity against BHK21 cells assessed as reduction in cell viability after 72 hrs by MTT assay; type: cell-based, Mesocricetus auratus, BHK-21; conditions: hamster
How it was run: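 BHK cells seeded at 1 × 10^6 cells/mL in MEM-E with L-glutamine, 1 mM sodium pyruvate, kanamycin and 10% FBS. Mock-infected cells exposed to serial dilutions of compound at 37 °C, 5% CO2, run in parallel with the antiviral assays. Viability by MTT at 72 h. CC50 by linear regression vs untreated controls. Mean of three independent determinations.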

Yellow fever virus = test: Antiviral activity against YFV 17-D vaccine (Stamaril Pasteur J07B01) infected in BHK21 cells assessed as protection against virus-induced cytopathic effect after 3 or 4 days by MTT assay; type: functional, organism-based; conditions: BHK-21; how it was run: as §1
[6] = system: Mammalian orthoreovirus 1; test: Antiviral activity against Reovirus 1 ATCC VR- 214 infected in BHK21 cells assessed as protection against virus-induced cytopathic effect after 3 or 4 days by MTT assay; type: functional, cell-based; conditions: Mammalian orthoreovirus 1, ATCC VR- 214, BHK-21; how it was run: as §1
[7] = Cytotoxicity against african green monkey Vero 76 cells assessed as reduction in cell viability after 48 to 96 hrs by MTT assay; type: cell-based; conditions: chlorocebus sabaeus
How it was run: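 Vero-76 cells plated at 4 × 10^5 cells/mL in D-MEM with L-glutamine, kanamycin and 10% FBS. Incubated with serial dilutions of test compounds at 37 °C, 5% CO2 for 48-96 h. Viability by MTT. CC50 by linear regression relative to untreated cells. Mean of three independent runs.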

Coxsackievirus B5 = test: Antiviral activity against CVB-5 virus Faulkner ATCC VR-185 infected in african green monkey Vero-76 cells after 3 days by plaque reduction assay; type: functional, organism-based; conditions: Enterovirus B, Faulkner ATCC VR-185, Vero 76, 72 h
[8] = system: Human poliovirus 1 strain Sabin; test: Antiviral activity against Human poliovirus 1 strain Sabin 1 virus infected in african green monkey Vero-76 cells after 2 days by plaque reduction assay; type: functional, organism-based; conditions: Enterovirus C, 1, Vero 76, 48 h
[9] = system: Respiratory syncytial virus; test: Antiviral activity against RSVA2 ATCC VR-1540 infected in african green monkey Vero-76 cells after 5 days by plaque reduction assay; type: functional, organism-based; conditions: human respiratory syncytial virus, A2 ATCC VR-1540, Vero 76, 120 h
[10] = system: Vesicular stomatitis virus; test: Antiviral activity against VSV Indiana ATCC VR-158 infected in african green monkey Vero-76 cells after 2 days by plaque reduction assay; type: functional, organism-based; conditions: Indiana ATCC VR-158, Vero 76, 48 h
Vaccinia virus = test: Antiviral activity against VV Elstree ATCC VR-1549 infected in african green monkey Vero-76 cells after 3 days by plaque reduction assay; type: functional, organism-based; conditions: Orthopoxvirus vaccinia, Elstree ATCC VR-1549, Vero 76, 72 h
Human alphaherpesvirus 1 = test: Antiviral activity against HSV-1 KOS ATCC VR- 1493 infected in african green monkey Vero-76 cells after 3 days by plaque reduction assay; type: functional, organism-based; conditions: Human alphaherpesvirus 1, KOS ATCC VR1493, Vero 76, 72 h

## Cn1c(=O)c(-c2ccccc2)nc2c(Cl)c3ncccc3cc21
[1]
  CC50 at 96 h: > 100 µM
[2]
  EC50: > 100 µM
[3]
  CC50 at 72 h: > 100 µM
[4]
  EC50: 16 µM
[5]
  CC50 at 72 h: > 100 µM
Yellow fever virus
  EC50: > 100 µM
[6]
  EC50: > 100 µM
[7]
  CC50: > 100 µM
Coxsackievirus B5
  EC50: 17 µM
[8]
  EC50: 38 µM
[9]
  EC50: > 100 µM
[10]
  EC50: > 100 µM
Vaccinia virus
  EC50: > 100 µM
Human alphaherpesvirus 1
  EC50: > 100 µM

## O=c1c(-c2ccccc2)nc2c(Cl)c3ncccc3cc2n1Cc1ccccc1
[1]
  CC50 at 96 h: 88 µM
[2]
  EC50: > 88 µM
[3]
  CC50 at 72 h: > 100 µM
[4]
  EC50: 46 µM
[5]
  CC50 at 72 h: > 100 µM
Yellow fever virus
  EC50: > 100 µM
[6]
  EC50: > 100 µM
[7]
  CC50: 90 µM
Coxsackievirus B5
  EC50: > 90 µM
[8]
  EC50: > 90 µM
[9]
  EC50: > 90 µM
[10]
  EC50: > 90 µM
Vaccinia virus
  EC50: > 90 µM
Human alphaherpesvirus 1
  EC50: > 100 µM

## N#CCn1c(=O)c(-c2ccccc2)nc2c(Cl)c3ncccc3cc21
[1]
  CC50 at 96 h: > 100 µM
[2]
  EC50: > 100 µM
[3]
  CC50 at 72 h: > 100 µM
[4]
  EC50: > 100 µM
[5]
  CC50 at 72 h: > 100 µM
Yellow fever virus
  EC50: > 100 µM
[6]
  EC50: > 100 µM
[7]
  CC50: 90 µM
Coxsackievirus B5
  EC50: > 90 µM
[8]
  EC50: > 90 µM
[9]
  EC50: > 90 µM
[10]
  EC50: > 90 µM
Vaccinia virus
  EC50: > 90 µM
Human alphaherpesvirus 1
  EC50: > 90 µM

## CC(C)c1nc2c(Cl)c3ncccc3cc2n(C)c1=O
[1]
  CC50 at 96 h: > 100 µM
[2]
  EC50: > 100 µM
[3]
  CC50 at 72 h: > 100 µM
[4]
  EC50: > 100 µM
[5]
  CC50 at 72 h: > 100 µM
Yellow fever virus
  EC50: > 100 µM
[6]
  EC50: > 100 µM
[7]
  CC50: > 100 µM
Coxsackievirus B5
  EC50: > 100 µM
[8]
  EC50: > 100 µM
[9]
  EC50: > 100 µM
[10]
  EC50: > 100 µM
Vaccinia virus
  EC50: > 100 µM
Human alphaherpesvirus 1
  EC50: > 100 µM

## O=[N+]([O-])c1ccc(COc2nc3cc4cccnc4c(Cl)c3nc2-c2ccccc2)cc1
[1]
  CC50 at 96 h: > 100 µM
[2]
  EC50: > 100 µM
[3]
  CC50 at 72 h: > 100 µM
[4]
  EC50: > 100 µM
[5]
  CC50 at 72 h: > 100 µM
Yellow fever virus
  EC50: > 100 µM
[6]
  EC50: > 100 µM
[7]
  CC50: > 100 µM
Coxsackievirus B5
  EC50: > 100 µM
[8]
  EC50: > 100 µM
[9]
  EC50: > 100 µM
[10]
  EC50: > 100 µM
Vaccinia virus
  EC50: > 100 µM
Human alphaherpesvirus 1
  EC50: > 100 µM

## COc1nc2cc3cccnc3c(Cl)c2nc1C(C)C
[1]
  CC50 at 96 h: > 100 µM
[2]
  EC50: > 100 µM
[3]
  CC50 at 72 h: > 100 µM
[4]
  EC50: > 100 µM
[5]
  CC50 at 72 h: > 100 µM
Yellow fever virus
  EC50: > 100 µM
[6]
  EC50: > 100 µM
[7]
  CC50: > 100 µM
Coxsackievirus B5
  EC50: > 100 µM
[8]
  EC50: > 100 µM
[9]
  EC50: > 100 µM
[10]
  EC50: > 100 µM
Vaccinia virus
  EC50: > 100 µM
Human alphaherpesvirus 1
  EC50: > 100 µM

## CCn1c(=O)c(-c2ccccc2)nc2c(Cl)c3ncccc3cc21
[1]
  CC50 at 96 h: > 100 µM
[2]
  EC50: > 100 µM
[3]
  CC50 at 72 h: > 100 µM
[4]
  EC50: > 100 µM
[5]
  CC50 at 72 h: > 100 µM
Yellow fever virus
  EC50: > 100 µM
[6]
  EC50: > 100 µM
[7]
  CC50: 60 µM
Coxsackievirus B5
  EC50: > 60 µM
[8]
  EC50: > 60 µM
[9]
  EC50: > 60 µM
[10]
  EC50: > 60 µM
Vaccinia virus
  EC50: > 60 µM
Human alphaherpesvirus 1
  EC50: > 60 µM

## CCOc1nc2cc3cccnc3c(Cl)c2nc1-c1ccccc1
[1]
  CC50 at 96 h: > 100 µM
[2]
  EC50: > 100 µM
[3]
  CC50 at 72 h: > 100 µM
[4]
  EC50: 73 µM
[5]
  CC50 at 72 h: > 100 µM
Yellow fever virus
  EC50: > 100 µM
[6]
  EC50: > 100 µM
[7]
  CC50: 50 µM
Coxsackievirus B5
  EC50: > 50 µM
[8]
  EC50: > 50 µM
[9]
  EC50: > 50 µM
[10]
  EC50: > 50 µM
Vaccinia virus
  EC50: > 50 µM
Human alphaherpesvirus 1
  EC50: > 50 µM

## COc1nc2cc3cccnc3c(Cl)c2nc1-c1ccccc1
[1]
  CC50 at 96 h: > 100 µM
[2]
  EC50: > 100 µM
[3]
  CC50 at 72 h: > 100 µM
[4]
  EC50: 4 µM
[5]
  CC50 at 72 h: > 100 µM
Yellow fever virus
  EC50: > 100 µM
[6]
  EC50: 21 µM
[7]
  CC50: > 100 µM
Coxsackievirus B5
  EC50: > 100 µM
[8]
  EC50: 73 µM
[9]
  EC50: 9 µM
[10]
  EC50: > 100 µM
Vaccinia virus
  EC50: > 100 µM
Human alphaherpesvirus 1
  EC50: > 100 µM

## O=c1c(Cc2ccccc2)nc2cc3cccnc3c(Cl)c2n1C1CCCCC1
[1]
  CC50 at 96 h: 34 µM
[2]
  EC50: > 34 µM
[3]
  CC50 at 72 h: > 100 µM
[4]
  EC50: 5 µM
[5]
  CC50 at 72 h: 20 µM
Yellow fever virus
  EC50: > 20 µM
[6]
  EC50: > 20 µM
[7]
  CC50: 20 µM
Coxsackievirus B5
  EC50: > 20 µM
[8]
  EC50: > 20 µM
[9]
  EC50: > 20 µM
[10]
  EC50: > 20 µM
Vaccinia virus
  EC50: > 20 µM
Human alphaherpesvirus 1
  EC50: > 20 µM
